Measurements as given in ChEMBL document CHEMBL1154129, “Cytotoxic polyketides from a marine-derived fungus Aspergillus glaucus” (J Nat Prod, 2008).
Active and inactive are the calls of the source. No cut-off for these calls is given here.

What was measured:
Type in all cases: functional, cell-based
A549 [1] = experiment: Cytotoxicity against human A549 cells after 24 hrs by SRB assay; settings: A549, 24 h
Outline: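 A-549 cells plated at 2 × 10^5 cells/mL, then compounds added in MeOH (2 µL per well) at several concentrations for 24 h. Cells fixed with 12% trichloroacetic acid, stained with 0.4% SRB, absorbance read at 515 nm. IC50 taken from the linear portion of log dose–response curves.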

HL-60 [2] = experiment: Cytotoxicity against human HL60 cells after 72 hrs by MTT assay; settings: HL-60, 72 h
Outline: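 HL60 grown in RPMI-1640 with 10% FBS at 37 °C, 5% CO2. Seeded at 5 × 10^4 cells/mL, allowed 24 h, then given compounds in MeOH (2 µL per well) at several concentrations for 72 h. MTT (5 mg/mL stock) added for 4 h, formazan dissolved in DMSO, absorbance read at 540 nm. IC50 taken from the linear portion of log dose–response curves.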

A549 [3] = experiment: Cytotoxicity against human A549 cells at 100 uM after 24 hrs by SRB assay
HL-60 [4] = experiment: Cytotoxicity against human HL60 cells at 100 uM after 72 hrs by MTT assay

Row | Structure (SMILES) | IC50 (A549 [1]) [µM] | IC50 (HL-60 [2]) [µM] | Activity (A549 [3]) | Activity (HL-60 [4])
1 | COc1cc(O)cc2c1C(=O)c1c(O)cc(C)c3oc(=O)c(C(=O)c4c(C)cc(O)cc4O)c-2c13 [ASPERGIOLIDE B] | 0.24 | 0.51 | – | –
2 | COc1cc(O[C@H]2O[C@H](CO)[C@@H](O)[C@H]2O)cc2cc(C)c(C(C)=O)c(O)c12 | – | – | inactive | inactive
3 | COc1cc(O)cc2c1C(=O)c1c(cc(C)c(C(=O)OC[C@H](O)CO)c1O)C2=O | – | – | inactive | inactive
4 | COc1cc(O[C@H]2O[C@H](CO)[C@@H](O)[C@H]2O)cc2cccc(O)c12 | – | – | inactive | inactive
5 | COc1cc(O[C@H]2O[C@H](CO)[C@@H](O)[C@H]2O)cc2cc(C)cc(O)c12 | – | – | inactive | inactive
6 | COc1cc(O)cc2cc3c(c(O)c12)C(=O)C[C@@H](C)[C@@H]3O | – | – | inactive | inactive
7 | COc1cc(O)c2c(c1)[C@@H]([C@H]1c3cc(C)cc(O)c3C(=O)c3c(O)cc(O)cc31)c1cc(C)cc(O)c1C2=O (relative stereo) | 9.2 | 7.8 | – | –
8 | COc1cc(O)c2c(c1)[C@H]([C@H]1c3cc(C)cc(O)c3C(=O)c3c(O)cc(O)cc31)c1cc(C)cc(O)c1C2=O (relative stereo) | 14.2 | 44 | – | –
